Experimental data reported in ChEMBL document CHEMBL4402562, “Discovery of Novel Peptidomimetic Boronate ClpP Inhibitors with Noncanonical Enzyme Mechanism as Potent Virulence Blockers in Vitro and in Vivo” (J Med Chem, 2020).
Activity calls are given as the source filed them. No cut-off for these calls is given here. Where a SMILES comes first, the peptide text is derived from it. The star is where a group is joined. Cbz = O=C(OCc1ccccc1)*; CH2Cl = ClC*

What was measured:
[1] = Inhibition of Pseudomonas aeruginosa ClpP1 expressed in Escherichia coli […] pre-incubated for 10 mins before Suc-LY- AMC addition and measured after 1 hr by fluorescence based assay relative to control
Method in brief: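 PaClpP1 (0.5 μM monomer) in 25 mM Tris-Cl pH 7.5, 150 mM NaCl. Preincubated 10 min at RT with inhibitor, two-fold dilutions over 8 steps from 50 μM. Then 50 μM Suc-LY-AMC, 380/440 nm for 1 h at 37 °C, slopes normalized to DMSO. Thrice, triplicate wells.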

[2] = target: 20S proteasome (Homo sapiens) (UniProt P49721+P20618+P28074+P28062+P28065+P28072+P25786+P25787+P25788+P25789+P28066+P60900+O14818+Q8TAA3+P40306+A5LHX3+P49720+P28070+Q99436); assay: Inhibition of 20S proteasome (unknown origin) pre-incubated before Suc-LLVY-AM addition and measured after 1 hr by fluorescence based assay; type: protein-complex assay
[3] = target: T1, ATP-dependent Clp protease proteolytic subunit (Staphylococcus aureus (strain NCTC 8325), UniProt Q2G036); assay: Binding affinity to N-terminal His6-sumo-tagged full length Staphylococcus aureus ClpP expressed in Escherichia coli […] by ITC analysis
T1 sequence (Q2G036 whole entry): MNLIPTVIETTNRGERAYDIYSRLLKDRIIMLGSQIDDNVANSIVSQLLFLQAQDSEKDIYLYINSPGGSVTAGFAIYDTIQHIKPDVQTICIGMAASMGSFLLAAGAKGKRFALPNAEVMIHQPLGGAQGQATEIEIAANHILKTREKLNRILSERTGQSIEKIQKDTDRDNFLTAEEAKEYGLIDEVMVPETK
Method in brief: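 ITC at 500 rpm stirring after 150 s equilibration. A discarded 1 μL first injection, then 19 injections of 2 μL over 5 s each, 2–3 min apart, into 200 μL sample cell. Reference power 7 μcal/s, high gain, 5-s filter, baseline-corrected fit.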

[4] = target: Coagulation factor X (Homo sapiens) (UniProt P00742); assay: Inhibition of human F10a up to 100 uM pre-incubated for 10 mins before Pefachrome Fxa addition and measured after […] based assay
[5] = Inhibition of human ClpP (57 to 277 residues) expressed in Escherichia coli […] pre-incubated for 10 mins before Ac-WLA-AMC addition and measured after 1 hr by fluorescence based assay relative to control
Method in brief: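 hClpP (3.5 μM monomer) in 25 mM Tris-HCl pH 8.0, 100 mM KCl. Preincubated 10 min at RT with inhibitor, two-fold dilutions over 8 steps from 100 μM. Then 100 μM Ac-WLA-AMC, 380/440 nm for 1 h at 37 °C, slopes normalized to DMSO. Thrice, triplicate wells.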

[6] = system: Staphylococcus aureus; assay: Inhibition of Staphylococcus aureus ClpXP expressed in Escherichia coli […] at 1 to 100 uM using FITC-casein substrate in presence of ATP-regenerating system incubated for 50 mins by fluorescence based assay
Method in brief: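 3.6 μM SaClpP with 3 μM SaClpX in 25 mM Hepes pH 7.5, 20 mM MgCl2, 30 mM KCl, 0.03% Tween 20, 10% glycerol, 2 mM DTT. ATP regeneration: 4 mM ATP, 20 U/mL creatine kinase, 16 mM creatine phosphate. FITC-casein 0.048 mg/mL, 494/521 nm for 50 min; slope 300–1200 s vs DMSO. Thrice, triplicate wells.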

[7] = target: T2, ATP-dependent Clp protease proteolytic subunit (Staphylococcus aureus (strain NCTC 8325)) (UniProt Q2G036); assay: (§1) Inhibition of N-terminal His6-sumo-tagged full length Staphylococcus aureus ClpP expressed in Escherichia coli BL2 (DE3) at 3 uM pre-incubated for 10 mins before 200 uM to 1 mM Suc-LY-AMC addition and measured after 1 hr by fluorescence based assay relative to control
T2 sequence (whole entry): T1 sequence (Q2G036 whole entry)
Method in brief: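 SaClpP (1 μM) in 100 mM Hepes pH 7.0, 100 mM NaCl preincubated 10 min at RT with 3 μM inhibitor. Suc-LY-AMC at 200 μM or 1 mM, fluorescence at 380/440 nm for 1 h at 37 °C. Slope relative to DMSO; three independent replicates.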

[8] = target: T2, ATP-dependent Clp protease proteolytic subunit (Staphylococcus aureus (strain NCTC 8325)); assay: as §1, with “[…] assessed as enzyme activity recovery level” for “(DE3)”, “20-fold molar excess” for “3 uM”, “before” for “before 200 uM to 1 mM”, “hr followed by dialysis up to 72 hrs” for “hr”; set-up: scale not given: the % may be the effect or the level left
Method in brief: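 ClpP (1 μM, 100 mM Hepes pH 7.0, 100 mM NaCl) incubated 1 h at RT with 20-fold molar excess inhibitor or DMSO. Dialyzed at 4 °C, buffer changed after 6 h and then every 24 h. Aliquots assayed for peptidase activity with Suc-LY-AMC. Thrice, single sample.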

[9] = target: T1, ATP-dependent Clp protease proteolytic subunit; assay: Binding affinity to N-terminal His6-sumo-tagged full length Staphylococcus aureus ClpP expressed in Escherichia coli […] assessed as shifting of melting peak of SaClpP by differential scanning calorimetry analysis
Method in brief: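 DSC: 0.5 mg/mL (25 µM) SaClpP with 100 µM compound or two-fold dilution series, RT; scanned 30-90 °C at 1 °C/min, buffer-buffer scan subtracted; Tm from thermogram peak maximum; single run.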

[10] = Inhibition of AlgW (unknown origin) up to 100 uM pre-incubated for 10 mins before Abz-T-V-A-W-pNA addition and measured after 1 hr by fluorescence based assay
[11] = target: T2, ATP-dependent Clp protease proteolytic subunit (Staphylococcus aureus (strain NCTC 8325)); assay: Binding affinity to N-terminal His6-sumo-tagged full length Staphylococcus aureus ClpP expressed in Escherichia coli […] assessed as melting temperature at 100 uM by differential scanning calorimetry analysis (reference value: 50.8 degC)
Method in brief: (§2)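 DSC: SaClpP at 0.5 mg/mL (25 μM) incubated at RT with 100 μM inhibitor in assay buffer. Scanned at 1 °C/min over 30–90 °C, with a buffer-buffer scan subtracted. Tm taken as the thermogram peak maximum. Run once, single sample.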

[12] = target: T2, ATP-dependent Clp protease proteolytic subunit (Staphylococcus aureus (strain NCTC 8325)); assay: Binding affinity to N-terminal His6-sumo-tagged full length Staphylococcus aureus ClpP expressed in Escherichia coli […] assessed as change in melting temperature at 100 uM by differential scanning calorimetry analysis; method in brief: as §2
[13] = target: ATP-dependent Clp protease proteolytic subunit (Escherichia coli (strain K12), UniProt P0A6G7); assay: Inhibition of Escherichia coli ClpP
Chain of ATP-dependent Clp protease proteolytic subunit (Escherichia coli (strain K12), UniProt P0A6G7) (P0A6G7 whole entry): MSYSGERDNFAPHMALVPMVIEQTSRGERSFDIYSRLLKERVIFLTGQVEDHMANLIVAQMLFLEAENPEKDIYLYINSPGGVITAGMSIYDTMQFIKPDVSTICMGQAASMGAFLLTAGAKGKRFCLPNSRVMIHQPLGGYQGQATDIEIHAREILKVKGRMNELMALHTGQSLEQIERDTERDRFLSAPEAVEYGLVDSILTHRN

Chain of Coagulation factor X (Homo sapiens) (P00742 41-179 limits assumed): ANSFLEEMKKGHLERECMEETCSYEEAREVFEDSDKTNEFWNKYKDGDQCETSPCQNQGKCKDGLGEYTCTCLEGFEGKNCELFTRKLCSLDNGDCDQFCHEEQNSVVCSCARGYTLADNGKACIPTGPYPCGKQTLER
Chain of Coagulation factor X (Homo sapiens) (P00742 235-488 limits assumed): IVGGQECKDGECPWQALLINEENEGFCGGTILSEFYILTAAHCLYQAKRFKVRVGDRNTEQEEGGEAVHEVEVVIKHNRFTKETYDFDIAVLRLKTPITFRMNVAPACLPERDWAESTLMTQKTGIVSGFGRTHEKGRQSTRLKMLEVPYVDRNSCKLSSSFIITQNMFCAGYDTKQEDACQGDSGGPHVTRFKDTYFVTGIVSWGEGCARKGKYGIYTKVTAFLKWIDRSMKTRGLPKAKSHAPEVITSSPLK

Row | IC50 [1] [µM] | inhibition [2] | Kd [3] [µM] | inhibition [4] | IC50 [5] [µM] | inhibition [6] | inhibition [7] | Activity [8] [%] | EC50 [9] [µM] | inhibition [10] | Tm [11] [°C] | ΔTm [12] [°C] | IC50 [13] [µM] | Structure (SMILES)
1 | 3 to 25 | Active | 7.3 | inactive | 3 to 25 | inactive | Active | 100 | 19.9 | inactive | 66.5 | 29.5 to 42.2 |  | CC(C)C[C@H](NC(=O)CNC(=O)c1cc(Cl)ccc1Cl)B1OC(=O)CC(CC(=O)O)(C(=O)O)O1 (stereo partly drawn)
2 |  |  |  |  |  |  |  |  |  |  |  |  | 14.4 | CC(C)C[C@H](NC(=O)OCc1ccccc1)C(=O)N[C@@H](Cc1ccc(O)cc1)C(=O)CCl (Cbz-Leu-Tyr-CH2Cl)
